In brackets after ≈: the same amount, converted by molar mass. Activity calls are given as the source filed them. The calls are words filed in the database; no cut-off is given here.
What was measured:
[1] = Drug metabolism of compound in human liver microsomes assessed as hydroxy-acid metabolite formation; type: ADME, Microsome
[2] = target: Signal transducer and activator of transcription 3 (Homo sapiens) (UniProt P40763); experiment: Inhibition of STAT3 in human MDA-MB-231 cells assessed as effect on Erk1/2 expression at 1 to 3 uM incubated for 3 to 24 hrs by immunoblotting analysis; type: cell-based; details: dose 1-3 µM, time lower 3.0 hrs, time upper […]
Chain of Signal transducer and activator of transcription 3 (Homo sapiens) (P40763 whole entry): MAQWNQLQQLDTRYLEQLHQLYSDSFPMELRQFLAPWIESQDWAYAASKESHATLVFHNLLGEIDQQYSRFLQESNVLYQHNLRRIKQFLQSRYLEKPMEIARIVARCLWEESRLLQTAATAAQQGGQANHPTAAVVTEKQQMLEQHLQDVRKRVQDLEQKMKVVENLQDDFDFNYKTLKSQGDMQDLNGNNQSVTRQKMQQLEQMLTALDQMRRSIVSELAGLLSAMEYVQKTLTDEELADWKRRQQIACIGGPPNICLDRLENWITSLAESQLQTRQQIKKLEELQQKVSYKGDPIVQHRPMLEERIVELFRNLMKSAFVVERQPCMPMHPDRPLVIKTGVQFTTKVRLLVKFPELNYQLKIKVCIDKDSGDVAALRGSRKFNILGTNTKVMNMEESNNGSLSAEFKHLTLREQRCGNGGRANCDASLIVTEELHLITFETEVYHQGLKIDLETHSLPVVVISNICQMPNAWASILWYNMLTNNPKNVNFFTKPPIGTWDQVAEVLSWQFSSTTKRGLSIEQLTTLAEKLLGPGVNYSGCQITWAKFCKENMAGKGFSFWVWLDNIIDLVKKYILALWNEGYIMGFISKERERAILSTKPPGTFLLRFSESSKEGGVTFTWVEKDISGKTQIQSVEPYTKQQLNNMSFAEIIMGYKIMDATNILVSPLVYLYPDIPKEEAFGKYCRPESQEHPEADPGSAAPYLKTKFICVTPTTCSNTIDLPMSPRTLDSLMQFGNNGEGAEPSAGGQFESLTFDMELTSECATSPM
How it was run: (§1)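 MDA-MB-231 cells treated with 1 or 3 μM compound. Whole-cell lysates prepared in RIPA buffer and immunoblotted for EGFR, JAK2, Src, AKT and ERK1/2.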

[3] = target: Signal transducer and activator of transcription 3 (Homo sapiens) (UniProt P40763); experiment: Inhibition of STAT3 in human MDA-MB-231 cells assessed as effect on Akt expression at 1 to 3 uM incubated for 3 to 24 hrs by immunoblotting analysis; type: cell-based; details: dose 1-3 µM, time lower 3.0 hrs, time upper […]; how it was run: as §1
[4] = target: Signal transducer and activator of transcription 3 (Homo sapiens) (UniProt P40763); experiment: Inhibition of STAT3 in human MDA-MB-231 cells assessed as inhibition of c-myc expression at 1 to 3 uM incubated for 3 to 24 hrs by immunoblotting analysis; type: cell-based; details: dose 1-3 µM, time lower 3.0 hrs, time upper […]
How it was run: (§2)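 MDA-MB-231 cells treated with 1 or 3 μM compound for 3–24 h. Equal-protein whole-cell lysates (RIPA) immunoblotted for c-Myc, Bcl-2, VEGF, survivin and tubulin. Control is 0.05% DMSO-treated cells. Two to three independent determinations.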

[5] = target: Signal transducer and activator of transcription 3 (Homo sapiens) (UniProt P40763); experiment: Inhibition of STAT3 in human MDA-MB-231 cells assessed as induction of PARP cleavage at 1 to 3 uM incubated for 3 to 24 hrs by immunoblotting analysis; type: cell-based; details: dose 1-3 µM, time lower 3.0 hrs, time upper […]
How it was run: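 Equal-protein whole-cell lysates run on SDS-PAGE/Western and probed for full-length and cleaved PARP, pYSTAT3, STAT3 and tubulin. Control is 0.05% DMSO. Two independent determinations.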

[6] = Aqueous solubility of compound in simulated intestinal fluid; type: physicochemical; details: simulated gi fluid
[7] = target: Signal transducer and activator of transcription 3 (Homo sapiens) (UniProt P40763); experiment: Inhibition of STAT3 in human MDA-MB-231 cells assessed as inhibition of VEGF expression at 1 to 3 uM incubated for 3 to 24 hrs by immunoblotting analysis; type: cell-based; details: dose 1-3 µM, time lower 3.0 hrs, time upper […]; how it was run: as §2
[8] = target: Signal transducer and activator of transcription 3 (Homo sapiens) (UniProt P40763); experiment: Inhibition of STAT3 in human MDA-MB-231 cells assessed as effect on Src expression at 1 to 3 uM incubated for 3 to 24 hrs by immunoblotting analysis; type: cell-based; details: dose 1-3 µM, time lower 3.0 hrs, time upper […]; how it was run: as §1
[9] = target: Signal transducer and activator of transcription 3 (Homo sapiens) (UniProt P40763); experiment: Binding affinity to STAT3 (unknown origin) assessed as change in entropy by isothermal titration calorimetry
[10] = target: Signal transducer and activator of transcription 3 (Homo sapiens) (UniProt P40763); experiment: Inhibition of oligonucleotide [32P]-labelled 5'-AGCITCATTTCCCGTAAATCCCTA hSIE probe binding to STAT3 in human MDA-MB-468 cell nuclear extract at 5 uM by EMSA analysis; details: time upper […], TDE = time-dependent effect
[11] = test system: MCF7; experiment: Antiproliferative activity against human MCF7 cells assessed as reduction in cell viability incubated for 72 hrs by CyQuant assay; type: functional, cell-based; details: MCF7, 72 h
[12] = target: Signal transducer and activator of transcription 3 (Homo sapiens) (UniProt P40763); experiment: Inhibition of STAT3 in human MDA-MB-231 cells assessed as effect on EGFR expression at 1 to 3 uM incubated for 3 to 24 hrs by immunoblotting analysis; type: cell-based; details: dose 1-3 µM, time lower 3.0 hrs, time upper […]; how it was run: as §1
[13] = test system: MCF-10A; experiment: Cytotoxicity against human MCF-10A cells assessed as reduction in cell viability incubated for 72 hrs by CyQuant assay; type: cell-based
[14] = test system: MDA-MB-231; experiment: Anticlonogenic activity against human MDA-MB-231 cells assessed as inhibition of colony formation at 0.5 uM incubated for 4 hrs by crystal violet staining based assay; type: functional, cell-based
How it was run: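 MDA-MB-231 cells seeded as single-cell cultures (250 cells per well), treated once the next day with compound at 0–1 μM and grown until large colonies were visible. Colonies stained with crystal violet for 4 h and photographed. Three independent determinations.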

[15] = Drug metabolism of compound in human liver microsomes assessed as metabolite formation; type: ADME, Microsome
[16] = target: Signal transducer and activator of transcription 3 (Homo sapiens) (UniProt P40763); experiment: Inhibition of STAT3 in human MDA-MB-231 cells assessed as inhibition of Bcl-2 expression at 1 to 3 uM incubated for 3 to 24 hrs by immunoblotting analysis; type: cell-based; details: dose 1-3 µM, time lower 3.0 hrs, time upper […]; how it was run: as §2
[17] = Aqueous solubility of compound in simulated gastric fluid; type: physicochemical; details: simulated gi fluid
[18] = target: Signal transducer and activator of transcription 3 (Homo sapiens) (UniProt P40763); experiment: Inhibition of STAT3 in human MDA-MB-231 cells assessed as effect on JAK2 expression at 1 to 3 uM incubated for 3 to 24 hrs by immunoblotting analysis; type: cell-based; details: dose 1-3 µM, time lower 3.0 hrs, time upper […]; how it was run: as §1
[19] = test system: MDA-MB-468; experiment: Antiproliferative activity against human MDA-MB-468 cells harbouring STAT3 assessed as reduction in cell viability incubated for 72 hrs by CyQuant assay; type: functional, cell-based; details: MDA-MB-468, 72 h
[20] = target: Signal transducer and activator of transcription 3 (Homo sapiens) (UniProt P40763); experiment: Inhibition of STAT3 in human MDA-MB-231 cells assessed as inhibition of survivin expression at 1 to 3 uM incubated for 3 to 24 hrs by immunoblotting analysis; type: cell-based; details: dose 1-3 µM, time lower 3.0 hrs, time upper […]; how it was run: as §2

With `O=C1OCc2cc(N(Cc3ccc(C4CCCCC4)cn3)C(=O)[C@H]3CCN3S(=O)(=O)c3c(F)c(F)c(F)c(F)c3F)ccc21` the Drug metabolism [1] was “Metabolite_Detected”, the inhibition [2] was “Active” and the inhibition [3] was “Active”. The inhibition [4] was “Active”, the inhibition [5] was “Active” and the solubility [6] was 200 µg/mL (≈ 315 µM). The inhibition [7] was “Active”, the inhibition [8] was “Active” and the -TdeltaS [9] was -11.9 kJ/mol. The inhibition [10] was “Tde”, the EC50 [11] was 4.6 µM and the inhibition [12] was “Active”. For the same molecule, the EC50 [13] was 4.6 µM, the inhibition [14] was “Active” and the Drug metabolism [15] was “Metabolite_Detected”. The inhibition [16] was “Active”, the solubility [17] was 116 µg/mL (≈ 183 µM) and the inhibition [18] was “Active”. For the same molecule, the EC50 [19] was 1000 nM and the inhibition [20] was “Active”.
